{"data": "Assay results gathered from unrelated publications"}
{"Compound": "CCN(CC)c1ccc(/C=N/c2ccc(F)c(Cl)c2)c(O)c1", "read-out": "DPPH scavenging", "quantity": "IC50", "result": "47.6 µM"}
{"Compound": "Cc1c(C)c2c(c(C)c1O)CCC(C)(C(=O)O)O2 (stereo not drawn)", "read-out": "DPPH scavenging", "quantity": "IC50", "result": "70.2 µM"}
{"Compound": "S=C(Nc1ccccc1)Nc1ccc(Oc2nnc(-c3ccc(Cl)cc3)c3ccccc23)cc1", "target or system": "MCF7", "read-out": "cell growth or viability", "technique": "MTT", "tested at": "0.312 µM", "time": "24 h", "quantity": "viability", "result": "100%"}
{"Compound": "Clc1cccc(/C=N/N=C/c2cccc(Cl)c2)c1", "read-out": "DPPH scavenging", "quantity": "IC50", "result": "2350 µM"}
{"Compound": "CCOC(=O)c1nn(-c2cccc(Cl)c2)/c(=N/N=C(\\C)c2ccc(NC(=O)c3ccc(Cl)cc3)cc2)s1", "target or system": "MCF7", "read-out": "cell growth or viability", "technique": "MTT", "tested at": "0.625 µM", "quantity": "viability", "result": "3.92%"}
{"Compound": "O=C(Nc1ccccc1)Nc1ccc(Oc2nnc(-c3ccc(Cl)cc3)c3ccccc23)cc1", "target or system": "MCF7", "read-out": "cell growth or viability", "technique": "MTT", "tested at": "78 nM", "time": "24 h", "quantity": "viability", "result": "96.4%"}
{"Compound": "CC(=O)c1nn(-c2ccccc2Cl)/c(=N/N=C(\\C)c2ccc(NC(=O)c3ccccc3)cc2)s1", "target or system": "MCF7", "read-out": "cell growth or viability", "technique": "MTT", "tested at": "5 µM", "quantity": "viability", "result": "6.17%"}
{"Compound": "Nc1ccc(/C=N/N=C/c2ccc(N)cc2)cc1", "read-out": "DPPH scavenging", "quantity": "IC50", "result": "> 3000 µM"}
{"Compound": "CCN(CC)c1ccc(/C=N/c2ccc(Cl)cc2)c(O)c1", "read-out": "DPPH scavenging", "quantity": "IC50", "result": "30.3 µM"}
{"Compound": "FC(F)(F)c1ccc(/C=N/N=C/c2ccc(C(F)(F)F)cc2)cc1", "read-out": "DPPH scavenging", "quantity": "IC50", "result": "> 3000 µM"}
{"Compound": "CC(=O)c1nn(-c2ccc(C)cc2)/c(=N/N=C(\\C)c2ccc(NC(=O)c3ccccc3)cc2)s1", "target or system": "MCF7", "read-out": "cell growth or viability", "technique": "MTT", "tested at": "0.156 µM", "quantity": "viability", "result": "9.14%"}
{"Compound": "CC(=NNC(=O)c1ccccc1)c1ccc(Nc2nnc(-c3ccc(Cl)cc3)c3ccccc23)cc1", "target or system": "MCF7", "read-out": "cell growth or viability", "technique": "MTT", "tested at": "5 µM", "time": "24 h", "quantity": "viability", "result": "5.18%"}
{"Compound": "Brc1ccccc1/C=N/N=C/c1ccccc1Br", "read-out": "DPPH scavenging", "quantity": "IC50", "result": "> 3000 µM"}
{"Compound": "O=C1O[C@H]([C@@H](O)CO)C(O)=C1O", "read-out": "DPPH scavenging", "technique": "absorbance", "time": "30 min", "quantity": "IC50", "result": "11.6 µM"}
{"Compound": "CC(=NNC(=O)c1ccccc1O)c1ccc(Nc2nnc(-c3ccc(Cl)cc3)c3ccccc23)cc1", "target or system": "MCF7", "read-out": "cell growth or viability", "technique": "MTT", "tested at": "5 µM", "quantity": "cell death", "result": "66.2%"}
